Ends that are not written are not given here. * marks the point of attachment. Octanoyl = CCCCCCCC(=O)*
Experiments:
E. coli = assay: Measurement of zeta-potential of bacteria treated with peptide; design: species or system Escherichia coli; conditions: 5 and 20 μg peptide/10^5 bacterial cells, 10 mM NaPi, 20 min, 37°C
Summary of the method: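 Overnight E. coli cultures were washed in PBS and resuspended at 10^8 cells/mL in 10 mM sodium phosphate. Cells were added to phosphate buffer containing peptide to give 5 or 20 μg peptide per 10^5 cells, then incubated 20 min at 37°C. Zeta potential was read on a particle sizer/zetasizer, and the mean was computed by the Smoluchowski equation. Values are mean ± SD of three independent experiments.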

[1] = test system: P. aeruginosa (ATCC 15692); assay: Agar plate-based bactericidal assay; assay type: cell-based, Pseudomonas aeruginosa
Summary of the method: (§1)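 Bacteria were grown aerobically overnight in BHI broth at 37°C, washed twice in PBS and suspended at 10^5 cells/mL in 10 mM sodium phosphate, pH 6.8. Suspensions were exposed to the test peptide over a range of concentrations for 2 h at 37°C, aerobically. For salt sensitivity, NaCl was added at 0–150 mM, with 25 μg/ml test peptide or 1 μg/ml reference peptide. Samples were diluted in PBS, plated on BHI agar overnight at 37°C and counted for CFU. Survival is expressed as a percentage of untreated; mean ± SD of three independent experiments.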

E. coli (ATCC 27325) = assay: Agar plate-based bactericidal assay; assay type: cell-based, Escherichia coli
Summary of the method: as §1

E. faecalis (ATCC 29212) = assay: Agar plate-based bactericidal assay; assay type: cell-based, Enterococcus faecalis; conditions: range of ghrelin concentrations tested; data not shown
[2] = LL37 1 μg/ml, 10 mM NaPi pH 6.8 with NaCl 0 to 150 mM, dose-dependent
[3] = physiological NaCl concentration (150 mM) in 10 mM NaPi pH 6.8, AG 25 μg/ml

Substance | effect on zeta-potential of E. coli (in words) (E. coli) | effect of NaCl on bactericidal activity (in words) [1, 2] | effect of NaCl on bactericidal activity (in words) (E. coli (ATCC 27325); [2]) | bactericidal effects (in words) (E. faecalis (ATCC 29212)) | effect of NaCl on bactericidal activity (in words) [1, 3] | effect of NaCl on bactericidal activity (in words) (E. coli (ATCC 27325); [3])
LL37 (LLGDFFRKSKEKIGKEFKRIVQRIKDFLRNLVPRTES; Antibacterial peptide LL-37; UniProt P49913 134-170, looked up) [reference compound] | increased the zeta-potential of E. coli | attenuated | attenuated |  |  | 
acylated ghrelin (GSS(Octanoyl)FLSPEHQRVQQRKESKKPPAKLQPR; UniProt Q9UBU3 24-51, looked up) [AG] |  |  |  | neither AG nor DAG showed significant bactericidal effects | decreased | decreased
desacylated ghrelin (GSSFLSPEHQRVQQRKESKKPPAKLQPR; Ghrelin-28 non-acylated; UniProt Q9UBU3 24-51, looked up) [DAG] |  |  |  | neither AG nor DAG showed significant bactericidal effects |  | 
